# Experimental data collected from several papers.
# Compare with care: the assays were run in different laboratories.
# Target: Phosphatidylinositol 3-kinase C2 domain-containing subunit gamma (PIK3C2G, Homo sapiens, UniProt O75747)
Structure (SMILES),assay,conditions,quantity,result
COc1cc(Cl)c(C(=O)N[C@@H](CN[C@H]2CC[C@@H](N)CC2)Cc2ccc(C#N)cc2)cc1-c1ccc(CN[C@H](C)c2ccc(C)cc2)o1,"enzyme activity, inhibitor",1 µM,remaining activity,96%
CN1CC(Oc2cnc(C#N)cc2-c2ccn3nc(NC(=O)C4CC4)cc3c2)C1,"enzyme activity, inhibitor",1 µM,inhibition,-6%
CN(C)CC#Cc1ccc(OCCCc2sc(N3CCc4cccc(C(=O)Nc5nc6ccccc6s5)c4C3)nc2C(=O)O)c(F)c1,"cell-free assay, competition with immobilised ligand",1 µM,remaining binding,100%
Cc1cnc(NC2CCOCC2)nc1-n1cnc(C(=O)NC(CN)c2cc(F)cc(Cl)c2)c1 (stereo not shown),"enzyme activity, inhibitor, radiometric",1 µM,remaining activity,100%
Cc1cc(NC(=O)c2cccc3cc(-c4cccc5[nH]nc(N)c45)ccc23)ccc1F,"enzyme activity, inhibitor",0.1 µM,activity vs control,103%
CO[C@H]1CC[C@H](CNc2ccc(S(=O)(=O)NC(=O)c3ccc(N4CCN(CC5=C(c6ccc(Cl)cc6)CC(C)(C)CC5)CC4)cc3Oc3cnc4[nH]ccc4c3)cc2[N+](=O)[O-])CC1,"cell-free assay, competition with immobilised ligand",1 µM,remaining binding,72%
C=CC(=O)Nc1cc(Nc2nccc(Nc3cc(Cl)c(F)cc3C(C)(C)O)n2)c(OC)cc1N1CC[C@@H](N(C)C)C1,"enzyme activity, inhibitor",1 µM,inhibition,-3%
Cc1ccc(NC(=O)c2ccc(C)c(C(F)(F)F)c2)cc1C#Cc1nn(C2CCC(O)CC2)c2ncnc(N)c12 (stereo not shown),cell-free assay,10 µM,remaining signal,98%
Nc1ncnc2occ(-c3ccc(NC(=O)Nc4cc(C(F)(F)F)ccc4F)cc3)c12,cell-free assay,20 µM,remaining signal,93%
CS(=O)(=O)Nc1cccc(-c2csc(NC(=O)CSc3nc4nccnc4c(=O)n3CCc3ccccc3)n2)c1,"enzyme activity, inhibitor",10 µM,inhibition,16%
Cc1ccc(C(=O)Nc2ccc(CN3CCN(C)CC3)c(C(F)(F)F)c2)cc1C#Cc1cnc2cccnn12,cell-free assay,23.5 nM,remaining signal,85%
Cc1ccc(C(=O)NCc2ccsc2)cc1C#Cc1cn(C(C)C)c2ncnc(N)c12,"enzyme activity, inhibitor",1 µM,activity vs control,86%
O=C(CSc1nc2nccnc2c(=O)n1CCc1ccccc1)Nc1nccs1,"enzyme activity, inhibitor",10 µM,inhibition,76%
